Laboratory results as given in ChEMBL document CHEMBL1153955, “Indolylarylsulfones bearing natural and unnatural amino acids. Discovery of potent inhibitors of HIV-1 non-nucleoside wild type and resistant mutant strains reverse transcriptase and coxsackie B4 virus” (J Med Chem, 2009).

What was measured:
Human alphaherpesvirus 1 [1] = test: Antiviral activity against HSV1 KOS in human HEL cells assessed as protection against virus-induced cytopathicity; format: functional, organism-based; settings: Human alphaherpesvirus 1, KOS
Human alphaherpesvirus 2 = test: Antiviral activity against HSV2 G in human HEL cells assessed as protection against virus-induced cytopathicity; format: functional, organism-based; settings: Human alphaherpesvirus 2, strain G
In short: (§1)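 Confluent cell monolayers inoculated with 100 CCID₅₀ virus. After 1-2 h adsorption, residual virus removed and cultures incubated with varying compound concentrations. Cytopathicity scored once it reached completion in untreated infected controls. EC₅₀ = dose reducing virus-induced cytopathogenicity by 50%.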

[2] = Cytotoxicity against human HEL cells assessed as drug level causing microscopically detectable alteration of normal cell morphology after 3 days; format: cell-based
Human alphaherpesvirus 1 [3] = test: Antiviral activity against thymidine kinase deficient and acyclovir resistant HSV1 KOS in human HEL cells assessed as protection against virus-induced cytopathicity; format: functional, organism-based; settings: Human alphaherpesvirus 1, KOS
Vaccinia virus = test: Antiviral activity against Vaccinia virus Lederle in human HEL cells assessed as protection against virus-induced cytopathicity; format: functional, organism-based; settings: Orthopoxvirus vaccinia
[4] = tested on: Vesicular stomatitis virus; test: Antiviral activity against VSV in human HEL cells assessed as protection against virus-induced cytopathicity; format: functional, organism-based
Punta Toro virus = test: Antiviral activity against Punta Toro virus in african green monkey Vero cells assessed as protection against virus-induced cytopathicity; format: functional, organism-based; in short: as §1
Human respirovirus 3 = test: Antiviral activity against Parainfluenza virus type 3 in african green monkey Vero cells assessed as protection against virus-induced cytopathicity; format: functional, organism-based; settings: Human respirovirus 3, Vero; in short: as §1
[5] = tested on: Vesicular stomatitis virus; test: Antiviral activity against VSV in human HeLa cells assessed as protection against virus-induced cytopathicity; format: functional, organism-based
[6] = Cytotoxicity against african green monkey Vero cells assessed as drug level causing microscopically detectable alteration of normal cell morphology after 3 days; format: cell-based; settings: chlorocebus sabaeus
In short: (§2)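 Serial compound dilutions added to confluent HeLa or Vero monolayers. MCC = minimum concentration causing microscopically detectable alteration of cell morphology after 3 days of incubation.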

Coxsackievirus B4 [7] = test: Antiviral activity against Coxsackievirus B4 in human HeLa cells assessed as protection against virus-induced cytopathicity; format: functional, organism-based; settings: Enterovirus B; in short: as §1
[8] = tested on: Respiratory syncytial virus; test: Antiviral activity against RSV Long in human HeLa cells assessed as protection against virus-induced cytopathicity; format: functional, organism-based; in short: as §1
Coxsackievirus B4 [9] = test: Antiviral activity against Coxsackievirus B4 in african green monkey Vero cells assessed as protection against virus-induced cytopathicity; format: functional, organism-based; settings: Enterovirus B; in short: as §1
Sindbis virus = test: Antiviral activity against Sindbis virus in african green monkey Vero cells assessed as protection against virus-induced cytopathicity; format: functional, organism-based; in short: as §1
[10] = Cytotoxicity against human HeLa cells assessed as drug level causing microscopically detectable alteration of normal cell morphology after 3 days; format: cell-based; in short: as §2
[11] = tested on: Mammalian orthoreovirus 1; test: Antiviral activity against Reovirus 1 in african green monkey Vero cells assessed as protection against virus-induced cytopathicity; format: functional, organism-based; settings: Mammalian orthoreovirus 1, Vero; in short: as §1
Felid alphaherpesvirus 1 = test: Antiviral activity against Feline herpesvirus in feline […] cells assessed as inhibition of virus-induced cytopathicity; format: functional, organism-based
[12] = Cytotoxicity against feline CRFK cells by MTS assay; format: cell-based, Felis catus; settings: cat
Feline coronavirus = test: Antiviral activity against Feline coronavirus in feline […] cells assessed as inhibition of virus-induced cytopathicity; format: functional, organism-based; settings: Alphacoronavirus 1
Influenza A virus [13] = test: Antiviral activity against influenza H1N1 virus in MDCK cells assessed as reduction of virus-induced cytopathicity by MTS method; format: functional, organism-based
[14] = Cytotoxicity against MDCK cells by MTS assay; format: cell-based, Canis lupus familiaris; settings: dog
[15] = Cytotoxicity against MDCK cells assessed as drug level causing microscopically detectable alteration of normal cell morphology; format: cell-based, Canis lupus familiaris; settings: dog
Influenza B virus [16] = test: Antiviral activity against influenza B virus in MDCK cells assessed as reduction of virus-induced cytopathicity by MTS method; format: functional, organism-based
Influenza A virus H3N2 [17] = test: Antiviral activity against influenza H3N2 virus in MDCK cells assessed as reduction of virus-induced cytopathicity by MTS method; format: functional, organism-based
Influenza A virus [18] = test: Antiviral activity against influenza H1N1 virus in MDCK cells assessed as reduction of virus-induced cytopathicity by visual cytopathic effect scoring method; format: functional, organism-based
Influenza B virus [19] = test: Antiviral activity against influenza B virus in MDCK cells assessed as reduction of virus-induced cytopathicity by visual cytopathic effect scoring method; format: functional, organism-based
Influenza A virus H3N2 [20] = test: Antiviral activity against influenza H3N2 virus in MDCK cells assessed as reduction of virus-induced cytopathicity by visual cytopathic effect scoring method; format: functional, organism-based
[21] = target: Human immunodeficiency virus type 1 reverse transcriptase (Human immunodeficiency virus 1, UniProt Q72547); test: Inhibition of HIV1 reverse transcriptase p66/p51; settings: read-out: IC50
[22] = target: Human immunodeficiency virus type 1 reverse transcriptase (Human immunodeficiency virus 1, UniProt Q72547, K103N); test: Inhibition of HIV1 reverse transcriptase p66/p51 K103N mutant; settings: read-out: IC50
In short: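 Substrate was 0.5 µg poly(rA)/oligo(dT) 10:1 (0.3 µM 3′-OH ends) with 10 µM [³H]dTTP, at 37 °C. Acid-precipitable radioactivity was counted on GF/C filters after TCA washes.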

CCRF-CEM = test: Antiproliferative activity against human CEM cells after 3 days; format: cell-based; settings: 72 h
In short: (§3)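 Cells seeded at 5 × 10⁴ to 7.5 × 10⁴ cells/200 µL with or without serial compound dilutions; incubated at 37 °C for 2 days (L1210) or 3 days (Molt4/C8, CEM). Cell numbers counted with a Coulter counter. CC₅₀ = concentration reducing proliferation by 50% versus untreated controls, read from plots of cell number (% of control) against concentration. Means of at least two independent experiments.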

[23] = tested on: Human immunodeficiency virus 2; test: Antiviral activity against HIV2 ROD in human CEM cells assessed as protection against virus-induced cytopathicity after 4 days; format: functional, organism-based; settings: Human immunodeficiency virus 2, ROD, CCRF-CEM, 96 h
In short: (§4)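 CEM cells (~3 × 10⁵ cells/mL) infected with ~100 CCID₅₀ per mL of HIV-1 (IIIB) or HIV-2 (ROD), then seeded into wells containing compound dilutions. After 4 days at 37 °C, syncytium (giant cell) formation was examined microscopically. EC₅₀ = concentration protecting CEM cells from HIV cytopathicity by 50%.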

L1210 = test: Antiproliferative activity against mouse L1210 cells after 2 days; format: cell-based; settings: L1210, 48 h; in short: as §3
[24] = Antiproliferative activity against human Molt4/C8 cells after 3 days; format: cell-based; settings: MOLT-4, 72 h; in short: as §3
[25] = tested on: Human immunodeficiency virus 1; test: Antiviral activity against HIV1 3B in human CEM cells assessed as protection against virus-induced cytopathicity after 4 days; format: functional, organism-based; settings: Human immunodeficiency virus 1, 3B, CCRF-CEM, 96 h; in short: as §4

## Nc1ccn(C[C@@H](CO)OCP(=O)(O)O)c(=O)n1 [CIDOFOVIR]
Human alphaherpesvirus 1 [1]
  EC50: 2000 nM
Human alphaherpesvirus 2
  EC50: 1 µM
[2]
  MCC at 72 h: > 250 µM
Human alphaherpesvirus 1 [3]
  EC50: 1 µM
Vaccinia virus
  EC50: 20 µM
[4]
  EC50: > 250 µM

## Nc1ncnc2c1ncn2C[C@H](O)CO [(S)-DHPA]
Punta Toro virus
  EC50: > 250 µM
Human respirovirus 3
  EC50: > 250 µM
[5]
  EC50: > 250 µM
[6]
  MCC at 72 h: > 250 µM
Coxsackievirus B4 [7]
  EC50: > 250 µM
[8]
  EC50: > 250 µM
Coxsackievirus B4 [9]
  EC50: > 250 µM
Sindbis virus
  EC50: > 250 µM
[10]
  MCC at 72 h: > 250 µM
[11]
  EC50: > 250 µM

## Nc1nc2c(ncn2COC(CO)CO)c(=O)[nH]1 [GANCICLOVIR]
Human alphaherpesvirus 2
  EC50: 0.2 µM
[2]
  MCC at 72 h: > 100 µM
Felid alphaherpesvirus 1
  EC50: 1200 nM
[12]
  CC50: > 100 µM
Vaccinia virus
  EC50: > 100 µM
Feline coronavirus
  EC50: > 100 µM
[4]
  EC50: > 100 µM

## CC(N)C12CC3CC(CC(C3)C1)C2 (stereo unspecified) [RIMANTADINE]
Influenza A virus [13]; Influenza A virus, H1N1, MDCK
  EC50: 33.2 µM
[14]
  CC50: > 100 µM
[15]
  MCC: > 100 µM
Influenza B virus [16]
  EC50: > 100 µM
Influenza A virus H3N2 [17]
  EC50: > 100 µM
Influenza A virus [18]
  EC50: 45 µM
Influenza B virus [19]
  EC50: > 100 µM
Influenza A virus H3N2 [20]
  EC50: > 100 µM

## Cc1cc(C)cc(S(=O)(=O)c2c(C(=O)N[C@@H](C)C(N)=O)[nH]c3ccc(Cl)cc23)c1
[21]
  IC50: 26 nM
[22]
  IC50: 1010 nM

## Cc1cc(C)cc(S(=O)(=O)c2c(C(=O)N[C@H](C)C(N)=O)[nH]c3ccc(Br)cc23)c1
[21]
  IC50: 16 nM
[22]
  IC50: 324 nM

## Cc1cc(C)cc(S(=O)(=O)c2c(C(=O)NNC(C)C)[nH]c3ccc(Cl)cc23)c1
Punta Toro virus
  EC50: > 100 µM
Influenza A virus [13]; Influenza A virus, H1N1, MDCK
  EC50: > 20 µM
[14]
  CC50: > 100 µM
[15]
  MCC: 100 µM
CCRF-CEM
  IC50: ≥ 500 µM
[23]
  EC50: > 50 µM
Human respirovirus 3
  EC50: > 100 µM
Human alphaherpesvirus 1 [1]
  EC50: > 100000 nM
[5]
  EC50: > 100 µM
Human alphaherpesvirus 2
  EC50: > 100 µM
L1210
  IC50: > 500 µM
[6]
  MCC at 72 h: > 100 µM
Coxsackievirus B4 [7]
  EC50: > 100 µM
[24]
  IC50: 432 µM
[2]
  MCC at 72 h: > 100 µM
Influenza B virus [16]
  EC50: > 20 µM
[8]
  EC50: > 100 µM
[21]
  IC50: 10 nM
Felid alphaherpesvirus 1
  EC50: > 100000 nM
Coxsackievirus B4 [9]
  EC50: > 100 µM
Influenza A virus H3N2 [17]
  EC50: > 20 µM
Influenza A virus [18]
  EC50: > 20 µM
Influenza B virus [19]
  EC50: > 20 µM
Human alphaherpesvirus 1 [3]
  EC50: > 100 µM
Influenza A virus H3N2 [20]
  EC50: > 20 µM
Sindbis virus
  EC50: > 100 µM
[12]
  CC50: > 100 µM
[10]
  MCC at 72 h: > 100 µM
Vaccinia virus
  EC50: > 100 µM
[22]
  IC50: 800 nM
Feline coronavirus
  EC50: > 100 µM
[11]
  EC50: > 100 µM
[4]
  EC50: > 100 µM
[25]
  EC50: 6.4 nM

## Cc1cc(C)cc(S(=O)(=O)c2c(C(=O)N[C@H](C)C(N)=O)[nH]c3ccc(Cl)cc23)c1
[21]
  IC50: 17 nM
[22]
  IC50: 253 nM

## Cc1cc(C)cc(S(=O)(=O)c2c(C(=O)N[C@@H](C)C(N)=O)[nH]c3ccc(Br)cc23)c1
[21]
  IC50: 13 nM
[22]
  IC50: 1500 nM

## Cc1cc(C)cc(S(=O)(=O)c2c(C(=O)N[C@@H](C)CC(N)=O)[nH]c3ccc(Cl)cc23)c1
[21]
  IC50: 315 nM
[22]
  IC50: 1340 nM

## Cc1cc(C)cc(S(=O)(=O)c2c(C(=O)N[C@H](C)CC(N)=O)[nH]c3ccc(Cl)cc23)c1
[21]
  IC50: 147 nM
[22]
  IC50: 1420 nM

## NC(=O)c1ncn([C@@H]2O[C@H](CO)[C@@H](O)[C@H]2O)n1 [RIBAVIRIN]
Punta Toro virus
  EC50: 50 µM
Influenza A virus [13]; mdck
  EC50: 8400 µM
[14]
  CC50: > 100 µM
[15]
  MCC: > 100 µM
Human respirovirus 3
  EC50: > 50 µM
Human alphaherpesvirus 1 [1]
  EC50: > 250000 nM
Human alphaherpesvirus 2
  EC50: 250 µM
[6]
  MCC at 72 h: > 250 µM
Coxsackievirus B4 [7]
  EC50: 50 µM
[2]
  MCC at 72 h: > 250 µM
Influenza B virus [16]
  EC50: 4.8 µM
[8]
  EC50: 10 µM
Coxsackievirus B4 [9]
  EC50: ≥ 250 µM
Influenza A virus H3N2 [17]
  EC50: 8.1 µM
Influenza A virus [18]
  EC50: 900 µM
Influenza B virus [19]
  EC50: 4 µM
Human alphaherpesvirus 1 [3]
  EC50: > 250 µM
Sindbis virus
  EC50: 250 µM
[10]
  MCC at 72 h: > 250 µM
Vaccinia virus
  EC50: 112 µM
[4]
  EC50: 125 µM

## NC12CC3CC(CC(C3)C1)C2 [AMANTADINE]
Influenza A virus [13]; Influenza A virus, H1N1, MDCK
  EC50: > 100 µM
[14]
  CC50: > 100 µM
[15]
  MCC: > 100 µM
Influenza B virus [16]
  EC50: > 100 µM
Influenza A virus H3N2 [17]
  EC50: 75.3 µM
Influenza A virus [18]
  EC50: > 100 µM
Influenza B virus [19]
  EC50: > 100 µM
Influenza A virus H3N2 [20]
  EC50: 100 µM

## O=c1[nH]c(=O)n([C@H]2C[C@H](O)[C@@H](CO)O2)cc1/C=C/Br [BRIVUDINE]
Human alphaherpesvirus 1 [1]
  EC50: 20 nM
Human alphaherpesvirus 2
  EC50: 29 µM
[2]
  MCC at 72 h: > 250 µM
Vaccinia virus
  EC50: 4 µM
[4]
  EC50: > 250 µM
